This is a sample that favours compounds with a hit; in the whole collection about 1.3% have one here.
Rad51 HR inh: Rad51 (human) homologous recombination inhibition | hRad51 DNA strand exchange, fluorescence dequenching | hit rate 0.085% among 200,000 | Q06609 | inhibition, % at 10 µM;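 active = inhibition above 40% at the single screening dose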;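 note: 0% = DMSO control wells and 100% = blanks with heterologous ssDNA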
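Material: human Rad51–ssDNA filaments; Probe or stimulus: labelled 47-mer dsDNA for strand exchange; Doses: single 10 µM dose; Incubation: 37 °C 15-min filament assembly, 30-min compound preincubation, 15-min exchange; Technique: FRET fluorescence dequenching, excitation 485 nm, emission 520 nm; Measure: Fluorescence-based percent inhibition, control- and blank-normalised; Benchmarks: plate control and blank wells.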
H9c2 TAG inh: triacylglycerol accumulation inhibition; H9c2 cells, Nile Red lipid (TAG) fluorescence; cells loaded with 200 µM oleic acid; inhibition, % at 12.5 µM; hit rate 0.66% among 230,000;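 active = pattern-corrected inhibition of lipid staining of at least 50% with the nuclear-stain viability signal not falling by more than 50%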;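 note: 0% = DMSO wells and 100% = triacsin C control wells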
Hck Nef HTS: inhibitors of human Hck kinase activated by Nef | P08631 | Recombinant Hck-YEEI plus Nef, Z-Lyte FRET kinase assay | inhibition, % at 20 µM | hit rate 0.68% among 220,000;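 active = Hck-Nef kinase inhibition above about 50%, limit read from the data; inactive = inhibition below that limit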;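 note: 0% = DMSO with Hck plus Nef and 100% = Hck alone without Nef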
PERK inh: inhibitors of human PERK kinase; Q9NZJ5; CHO PERK-DD fusion, SEAP luminescence translation reporter; inhibition, % at 5.6 µM; hit rate 0.17% among 220,000; AID 1416;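 active = inhibition above the mean inhibition of all tested compounds plus 3 SD, set separately per screening campaign, cut at about 2.9% in these data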;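 note: PERK kinase domain activated by AP20187 dimerizer at 100 nM; 0% = DMSO with dimerizer and 100% = rapamycin at 8.4 µM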
PKD1 inh: PKD1 (human) kinase inhibition; Q15139; PKD1 kinase fluorescence polarization assay; inhibition, % (test concentration not listed); hit rate 0.056% among 200,000; AID 797; in the data active = inhibition above about 50%
Mdm2 ligase inh: inhibitors of human Mdm2 E3 ubiquitin ligase; Q00987; cell-based MDM2 ubiquitination luciferase reporter, 2 h; 0 = plate control, 100 = twice control, blank-subtracted; signal enhancement, % at 5 µM; hit rate 0.11% among 210,000; AID 1230;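 active = signal enhancement of 30% or more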;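 note: luminescence tracks abundance of the self-degrading MDM2-luciferase fusion protein; higher signal means inhibition of MDM2 E3 ligase activity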
Target sequence (Q00987 whole entry, looked up, the tested form may be a part): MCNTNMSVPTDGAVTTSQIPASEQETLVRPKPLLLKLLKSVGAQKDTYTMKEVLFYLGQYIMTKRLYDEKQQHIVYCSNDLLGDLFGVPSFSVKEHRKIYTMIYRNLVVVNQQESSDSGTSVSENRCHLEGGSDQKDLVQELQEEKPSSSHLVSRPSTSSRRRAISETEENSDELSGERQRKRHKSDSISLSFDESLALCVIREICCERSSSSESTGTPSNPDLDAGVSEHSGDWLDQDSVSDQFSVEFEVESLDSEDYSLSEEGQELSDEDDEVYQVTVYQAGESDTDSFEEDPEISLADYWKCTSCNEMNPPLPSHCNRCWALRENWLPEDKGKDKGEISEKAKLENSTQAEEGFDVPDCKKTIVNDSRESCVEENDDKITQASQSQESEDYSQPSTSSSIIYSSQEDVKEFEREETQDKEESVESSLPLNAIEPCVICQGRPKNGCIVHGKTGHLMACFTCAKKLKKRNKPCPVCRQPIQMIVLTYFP
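Test system: stable mammalian line carrying autodegrading MDM2–luciferase fusion reporter; quantity: 2000 cells in each well; times: 4 h cell settling then 2 h compound exposure, 37 °C; detection: luminescence with SteadyLite reagent, 15 min at room temperature; evaluation: percent signal gain over controls, blank-subtracted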
Hck Nef conf: confirmation of Hck-Nef kinase inhibitors; AID 463188; calls only at 10 µM; hit rate 28% among 1,300; shares compounds with Hck Nef HTS; Recombinant Hck-YEEI:Nef, Z-Lyte FRET kinase assay;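 active = average inhibition of at least 50%, with Z-scores no higher than 3 in both the phospho-tyrosine peptide and fluorescence counterscreens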
The depositor's hits bear a star; i = inactive; · = no result given; + = active, no number.

SMILES | Rad51 HR inh | H9c2 TAG inh | Hck Nef HTS | PERK inh | PKD1 inh | Mdm2 ligase inh | Hck Nef conf
COc1ccc(CC(=O)Nc2cccc(/C(C)=N/NC(=O)c3cccc([N+](=O)[O-])c3)c2)cc1 | -3 | -14 | 1 | 0 | -4 | 1 | ·
C/C(=N\NC1=N[C@H]2CS(=O)(=O)C[C@H]2S1)c1ccccc1 | 14 | -7 | 4 | 3.3* | · | -3 | ·
CCOC(=O)C1CC(CN2C(=O)c3ccccc3C2=O)OC1=O (stereo unspecified) | · | 0 | · | · | · | · | ·
CN(CC(=O)Nc1ccccc1Br)C(=O)Cn1[nH]c(=O)c2ccccc2c1=O | · | 6 | · | · | · | · | ·
COc1ccc2nc(-n3c(O)c(C4=c5ccccc5=NC4=O)[nH]c3=S)sc2c1 | -5 | · | 103* | 0 | 3 | -8 | +
CC1(C)CC(=O)C2=C(C1)Nc1nc(SCCN3CCOCC3)[nH]c(=O)c1C2c1cccs1 (stereo unspecified) | -2 | 4 | 0 | -1 | 1 | 31* | ·
CCC(C)NCCOCCOc1ccc(Cl)c(C)c1C (stereo unspecified) | 0 | 13 | 4 | -1 | -4 | -13 | ·
O=C(C=Cc1ccc2c(c1)OCO2)C1CC1 | · | 4 | · | · | · | · | ·
N#Cc1ccsc1NC(=O)COC(=O)C1=NNC(=O)CC1 | · | -12 | · | · | · | · | ·
O=c1[nH]c(-c2ccc3c(c2)OCO3)nc2c1sc(=S)n2-c1ccccc1 | -5 | · | 61* | 1 | -1 | -8 | i
CC(C)c1cc(C(C)C)c(S(=O)(=O)N2c3ccccc3[C@]3(Br)C[C@H]4C(=O)N[C@@H](Cc5ccccc5)C(=O)N4[C@H]23)c(C(C)C)c1 | 2 | · | · | · | · | · | ·
S=c1[nH]nc(-c2cccc(Cl)c2)n1/N=C/c1ccc(-c2ccccc2Br)o1 | -1 | 12 | 58* | 2 | · | 0 | i
Cn1nccc1C(=O)Nc1sc2c(c1C(N)=O)CCCC2 | -11 | 6 | 68* | 0 | 1 | -8 | i
NNC(=O)c1csc(-c2ncc(C(F)(F)F)cc2Cl)n1 | 14 | 3 | -1 | 2 | · | -15 | ·
CCCN(CCC)CCNc1c(NC2CCN(C(=O)OCC)CC2)c(=O)c1=O | -2 | 5 | 1 | 1 | -6 | 48* | ·
N#Cc1cc2cc3c(cc2nc1NCCNC(=S)NCCCN1CCOCC1)OCO3 | -2 | 6 | 74* | -1 | -3 | -9 | ·
CC(=O)Nc1cccc(NS(=O)(=O)c2cc3c4c(c2)CCN4C(=O)CC3)c1 | · | -4 | · | · | · | · | ·
Cn1c(=O)[nH]c(=O)c2c1nc(N/N=C/C(Br)=C/c1ccccc1)n2CCO | 22 | -6 | 60* | 1 | · | 2 | +
COC(=O)c1cc2n(n1)CCN(Cc1ccc(F)cc1)C2=O | 46* | 0 | 2 | 1 | 5 | -18 | ·
CC(C)n1cnc2c(Nc3ccc(C(=O)O)cc3)nc(Cl)nc21 | -6 | 16 | 53* | · | · | 29 | i
COCCCNC(=O)CC1C[C@H](C(=O)N(C(C)C)C(C)C)[C@@]2(C)c3[nH]c4ccccc4c3CCN2C1=O (stereo partly specified) | · | 0 | · | · | · | · | ·
CCc1cc(=O)oc2cc(OC(=O)c3ccco3)ccc12 | · | 2 | · | · | · | · | ·
COc1ccc2nc(C)cc(SCC(=O)N/N=C/c3cccc4ccccc34)c2c1 | -4 | · | 91* | -1 | -3 | -6 | i
CCOc1ccc(C(Nc2cccnc2)c2cc(Cl)c3cccnc3c2O)cc1 (stereo unspecified) | -1 | · | 51* | -1 | -3 | -8 | ·
Cc1cc(C)c2oc(C(=O)Nc3ccc(S(=O)(=O)Nc4nccs4)cc3)cc(=O)c2c1 | 20 | 8 | 51* | 0 | · | · | i
SMILES | Rad51 HR inh | H9c2 TAG inh | Hck Nef HTS | PERK inh | PKD1 inh | Mdm2 ligase inh | Hck Nef conf
CCC(C)c1ccccc1NC(=O)COC(=O)c1ccc(C)c(NC(=O)c2ccco2)c1 (stereo unspecified) | -6 | · | -2 | 0 | 7 | -17 | ·
CCn1cc(C(=O)NCc2ccccc2OC)c(=O)c2cc(S(=O)(=O)N(C)C)ccc21 | 6 | 40 | 2 | -1 | -2 | 37* | ·
O=C1/C(=N\S(=O)(=O)c2cccs2)C([n+]2ccc(CCCc3ccccc3)cc2)=C([O-])c2ccccc21 | 20 | 16 | 19 | -1 | · | 2 | ·
O=C1NCCCN1C1OC(CO)C(O)C1O (stereo unspecified) | · | 8 | · | · | · | · | ·
O=C(Nc1ccccc1)c1ccc(F)c(S(=O)(=O)N2CCOCC2)c1 | 8 | 3 | -4 | 0 | -8 | -5 | ·
CCOC(=O)c1c(NC(=O)/C=C/C(=O)O)sc(C)c1-c1ccc(Cl)cc1 | -8 | 7 | 107* | 0 | -3 | -5 | +
